MIC data for eleven compounds are collected here from ChEMBL document CHEMBL1275278, “Synthesis and pharmacological evaluation of clubbed isopropylthiazole derived triazolothiadiazoles, triazolothiadiazines and mannich bases as potential antimicrobial and antitubercular agents” (Eur J Med Chem, 2010).

Common to all, as to assay type: functional
One test has as its system Enterococcus faecalis. Description: Antibacterial activity against Streptococcus faecalis ATCC 14506 after 24 hrs by broth microdilution method. The note with it: ATCC 14506, 24 h. An outline of the steps:
(§1)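 Broth dilution in Mueller-Hinton broth. Tubes inoculated at 10⁵ cfu/mL and incubated 37 °C for 24 h. MIC taken as lowest concentration completely inhibiting growth. Media and media-plus-DMSO growth controls; ciprofloxacin and norfloxacin as reference standards.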
(Dilution methods test growth across graded concentrations, often in twofold steps.)

The next test concerns Staphylococcus aureus. Description: Antibacterial activity against Staphylococcus aureus ATCC 11632 after 24 hrs by broth microdilution method. The note with it: ATCC 11632, 24 h. Summed up: as §1
The test system of the next test is Aspergillus niger. The test is described as follows: Antifungal activity against Aspergillus niger ATCC 6275 after 24 hrs by broth microdilution method. The note with it: ATCC 6275, 24 h.
A further test relates to Escherichia coli. Description: Antibacterial activity against Escherichia coli ATCC 10536 after 24 hrs by broth microdilution method. Conditions: ATCC 10536, 24 h. An outline of the steps: as §1
A further test deals with Klebsiella pneumoniae. Description: Antibacterial activity against Klebsiella pneumoniae ATCC 10031 after 24 hrs by broth microdilution method. Conditions: ATCC 10031, 24 h. Summed up: as §1
In a further test the test system is Candida tropicalis. Description: Antifungal activity against Candida tropicalis ATCC 1369 after 24 hrs by broth microdilution method. The note with it: ATCC 1369, 24 h.
The subject of test [1] is Mycobacterium tuberculosis. Description: Antimycobacterial activity against Mycobacterium tuberculosis H37Rv after 21 days by broth dilution assay. Conditions: 504 h. Summed up:
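Frozen culture in Middlebrook 7H9 broth with 10% albumin-dextrose-catalase and 0.2% glycerol, thawed and diluted in broth to 10⁵ cfu/mL. Compounds dissolved in DMSO, twofold diluted in broth; final DMSO 1.3%. Tubes inoculated, incubated at 37 °C. Growth compared visually against drug-free and drug- and inoculum-free controls and isoniazid. MIC = lowest concentration inhibiting ≥99% of the starting bacterial population.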

For the next test, the system named is Pseudomonas aeruginosa. The test is described as follows: Antibacterial activity against Pseudomonas aeruginosa ATCC 10145 after 24 hrs by broth microdilution method. Conditions: ATCC 10145, 24 h. Summed up: as §1
Another test relates to Bacillus subtilis. The test is described as follows: Antibacterial activity against Bacillus subtilis ATCC 60511 after 24 hrs by broth microdilution method. The note with it: ATCC 60511, 24 h. An outline of the steps:
as §1

The test system of another test is Saccharomyces cerevisiae. The test is described as follows: Antifungal activity against Saccharomyces cerevisiae ATCC 9763 after 24 hrs by broth microdilution method. Conditions: ATCC 9763, 24 h.

As a reminder, the MIC is the lowest concentration found to suppress growth. Higher therefore signals a less susceptible organism.

Converted amounts (≈) assume the structure as drawn.

Turning to `CC(C)c1csc(-c2nnc3n2N=C(c2ccccc2)CS3)n1`, the MIC was 125 µg/mL (≈ 366 µM) in the test on Enterococcus faecalis; 125 µg/mL (≈ 366 µM) against Staphylococcus aureus; 62.5 µg/mL (≈ 183 µM) in the test on Aspergillus niger; 125 µg/mL (≈ 366 µM) against Escherichia coli; 125 µg/mL (≈ 366 µM) against Klebsiella pneumoniae; 125 µg/mL (≈ 366 µM) in the test on Candida tropicalis. In addition, the MIC in test [1] is 125 µg/mL (≈ 366 µM); with Pseudomonas aeruginosa it was 62.5 µg/mL (≈ 183 µM); with Bacillus subtilis, 62.5 µg/mL (≈ 183 µM); against Saccharomyces cerevisiae, 62.5 µg/mL (≈ 183 µM).

Regarding `CC(C)c1csc(-c2nnc3n2NC(c2ccccc2Cl)S3)n1` (centres undefined), the MIC in the test on Enterococcus faecalis turned out to be 31.2 µg/mL (≈ 85.9 µM); with Staphylococcus aureus it was 31.2 µg/mL (≈ 85.9 µM); against Aspergillus niger, 31.2 µg/mL (≈ 85.9 µM); in the test with Escherichia coli, 62.5 µg/mL (≈ 172 µM); against Klebsiella pneumoniae, 31.2 µg/mL (≈ 85.9 µM); in the test on Candida tropicalis, 16 µg/mL (≈ 44 µM). In addition, the MIC is 62.5 µg/mL (≈ 172 µM) in [1], 62.5 µg/mL (≈ 172 µM) against Pseudomonas aeruginosa, 125 µg/mL (≈ 344 µM) with Bacillus subtilis and 125 µg/mL (≈ 344 µM) in the test with Saccharomyces cerevisiae.

With `COc1cc(C2Nn3c(nnc3-c3nc(C(C)C)cs3)S2)cc(OC)c1OC` (centres undefined), the MIC against Enterococcus faecalis came out at 31.2 µg/mL (≈ 74.5 µM); against Staphylococcus aureus it was 31.2 µg/mL (≈ 74.5 µM); with Aspergillus niger, 31.2 µg/mL (≈ 74.5 µM); in the test on Escherichia coli, 125 µg/mL (≈ 298 µM); against Klebsiella pneumoniae, 62.5 µg/mL (≈ 149 µM); in the test on Candida tropicalis it was 16 µg/mL (≈ 38.1 µM). Moreover, the MIC came to 62.5 µg/mL (≈ 149 µM) in [1], 31.2 µg/mL (≈ 74.5 µM) against Pseudomonas aeruginosa, 31.2 µg/mL (≈ 74.5 µM) against Bacillus subtilis and 16 µg/mL (≈ 38.1 µM) in the test on Saccharomyces cerevisiae.

In the case of `CC(C)c1csc(-c2nnc3n2N=C(c2ccc(Cl)cc2)CS3)n1`, the MIC against Enterococcus faecalis was 8 µg/mL (≈ 21.3 µM); in the test with Staphylococcus aureus, 125 µg/mL (≈ 333 µM); against Aspergillus niger it was 31.2 µg/mL (≈ 83.1 µM); in the test on Escherichia coli, 125 µg/mL (≈ 333 µM); against Klebsiella pneumoniae it was 16 µg/mL (≈ 42.6 µM); against Candida tropicalis it was 62.5 µg/mL (≈ 166 µM). In addition, the minimum inhibitory concentration (MIC) in [1] amounted to 16 µg/mL (≈ 42.6 µM); in the test with Pseudomonas aeruginosa, 16 µg/mL (≈ 42.6 µM); with Bacillus subtilis, 8 µg/mL (≈ 21.3 µM); against Saccharomyces cerevisiae it was 16 µg/mL (≈ 42.6 µM).

`CC(C)c1csc(-c2n[nH]c(=S)n2NC(=O)c2ccccc2)n1`: the MIC was 31.2 µg/mL (≈ 90.5 µM) with Enterococcus faecalis; 16 µg/mL (≈ 46.3 µM) in the test with Staphylococcus aureus; 16 µg/mL (≈ 46.3 µM) in the test on Aspergillus niger; 31.2 µg/mL (≈ 90.5 µM) in the test with Escherichia coli; 125 µg/mL (≈ 362 µM) in the test with Klebsiella pneumoniae; 31.2 µg/mL (≈ 90.5 µM) against Candida tropicalis. For the same compound, the MIC in test [1] was 16 µg/mL (≈ 46.3 µM); against Pseudomonas aeruginosa, 16 µg/mL (≈ 46.3 µM); in the test with Bacillus subtilis, 31.2 µg/mL (≈ 90.5 µM); in the test with Saccharomyces cerevisiae, 62.5 µg/mL (≈ 181 µM).

In the case of `CCn1cc(C(=O)O)c(=O)c2cc(F)c(N3CCNCC3)cc21` [NORFLOXACIN], the MIC against Enterococcus faecalis is at most 5 µg/mL; against Staphylococcus aureus, at most 5 µg/mL; against Escherichia coli, at most 1 µg/mL; with Klebsiella pneumoniae, at most 1 µg/mL; in the test on Pseudomonas aeruginosa it was at most 5 µg/mL; against Bacillus subtilis, at most 1 µg/mL.

For `NNC(=O)c1ccncc1` [ISONIAZID], in [1], the minimal inhibitory concentration (MIC) was 0.25 µg/mL (≈ 1.82 µM).

With `O=C(O)c1cn(C2CC2)c2cc(N3CCNCC3)c(F)cc2c1=O` [CIPROFLOXACIN], the MIC with Enterococcus faecalis is at most 5 µg/mL; in the test with Staphylococcus aureus, at most 5 µg/mL; in the test with Escherichia coli, at most 1 µg/mL; in the test with Klebsiella pneumoniae, at most 1 µg/mL; in the test on Pseudomonas aeruginosa it was at most 5 µg/mL; against Bacillus subtilis, at most 1 µg/mL.

For the compound `COc1ccc(/C=N/n2c(-c3nc(C(C)C)cs3)nn(CN3CCOCC3)c2=S)cc1`, the MIC against Enterococcus faecalis amounted to 62.5 µg/mL (≈ 136 µM); in the test on Staphylococcus aureus, 125 µg/mL (≈ 273 µM); in the test on Aspergillus niger, 16 µg/mL (≈ 34.9 µM); in the test with Escherichia coli it was 125 µg/mL (≈ 273 µM); in the test on Klebsiella pneumoniae, 31.2 µg/mL (≈ 68.1 µM); with Candida tropicalis it was 31.2 µg/mL (≈ 68.1 µM). The MIC with Pseudomonas aeruginosa came to 16 µg/mL (≈ 34.9 µM); with Bacillus subtilis it was 125 µg/mL (≈ 273 µM); against Saccharomyces cerevisiae it was 62.5 µg/mL (≈ 136 µM).

Consider `COc1ccc(C2Nn3c(nnc3-c3nc(C(C)C)cs3)S2)cc1` (centres undefined), for which the minimum inhibitory concentration (MIC) in the test on Enterococcus faecalis amounted to 16 µg/mL (≈ 44.5 µM); against Staphylococcus aureus, 31.2 µg/mL (≈ 86.9 µM); against Aspergillus niger it was 125 µg/mL (≈ 348 µM); against Escherichia coli, 125 µg/mL (≈ 348 µM); with Klebsiella pneumoniae, 250 µg/mL (≈ 695 µM); against Candida tropicalis, 125 µg/mL (≈ 348 µM). Besides, the MIC against Pseudomonas aeruginosa, against Bacillus subtilis and in the test with Saccharomyces cerevisiae was 62.5 µg/mL (≈ 174 µM) each time.

For `OC(Cn1cncn1)(Cn1cncn1)c1ccc(F)cc1F` [FLUCONAZOLE], the MIC against Aspergillus niger, in the test on Candida tropicalis and against Saccharomyces cerevisiae was at most 1 µg/mL throughout.
